Screening results: PubChem BioAssay, several laboratories
Hits are enriched below; roughly 2.7% of the tested compounds scored in any of these assays.
FLuc inh counter – inhibits firefly luciferase, flagging false hits in luciferase inhibition screens | P08659 | 200,000 compounds, 1.5% hits | inhibition, % at 10 µM | ATPLite firefly luciferase biochemical luminescence, 10 min;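 active = inhibition above about 50% when tested at 10 µM, limit read from the data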
Target sequence (P08659 whole entry, looked up): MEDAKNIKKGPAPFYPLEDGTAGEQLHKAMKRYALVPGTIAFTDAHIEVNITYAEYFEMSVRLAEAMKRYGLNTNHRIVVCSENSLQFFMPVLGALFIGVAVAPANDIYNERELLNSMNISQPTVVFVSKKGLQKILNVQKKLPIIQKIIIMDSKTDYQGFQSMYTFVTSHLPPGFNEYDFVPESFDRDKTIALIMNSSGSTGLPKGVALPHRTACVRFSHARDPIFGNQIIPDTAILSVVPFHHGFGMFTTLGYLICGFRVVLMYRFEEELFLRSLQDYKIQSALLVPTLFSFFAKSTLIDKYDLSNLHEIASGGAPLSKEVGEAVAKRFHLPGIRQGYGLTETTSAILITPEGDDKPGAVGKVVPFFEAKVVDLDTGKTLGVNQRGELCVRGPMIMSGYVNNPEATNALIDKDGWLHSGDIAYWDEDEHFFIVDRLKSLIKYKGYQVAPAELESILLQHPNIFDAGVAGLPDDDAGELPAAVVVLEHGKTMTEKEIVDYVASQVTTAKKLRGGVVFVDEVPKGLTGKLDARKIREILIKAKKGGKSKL
ABCG2 block – inhibitors of human ABCG2 transporter, ABCB1 counter-screen. inhibition, % at 6.6 µM. 190,000 compounds, 0.1% hits. IgMXP3 cells, JC-1 efflux, flow cytometry. AID 1325;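 active = inhibition above 80%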;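 note: 0% = DMSO and 100% = nicardipine control wells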
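Test system: ABCG2 IgMXP3 and barcoded ABCB1 CCRF-Adr cell mix; Schedule: cells with compound and JC-1, 10 min at 25 °C, rotating, no wash; Technique: flow cytometry of retained JC-1 fluorescence; Measure: % inhibition of efflux relative to nicardipine and DMSO; Controls: nicardipine high and DMSO low controls.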
Measles CPE – protection of cells from measles virus | protection (pct of control), % at 4 µM | Measles virus-infected cells, CPE protection, absorbance | 140,000 compounds, 1.5% hits | AID 841; in the data active = protection mostly above about 24%, no sharp cut-off; inactive = mostly below about 26%
ABCB1 block – human ABCB1 inhibition, ABCG2 as counter-screen | P08183 | CCRF-Adr cells, JC-1 efflux, flow cytometry | inhibition, % at 6.6 µM | 190,000 compounds, 0.067% hits | AID 1326; in the data active = inhibition above about 40%;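 note: 0% = vehicle and 100% = reference inhibitor; higher value means more JC-1 retained so stronger ABCB1 efflux block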
DTT redox prof – compounds producing H2O2 with reducing agent – biochemical, NIH compound library profiling, artefact control for MLSCN library redox annotation, primary screen. DTT-dependent redox cycling H2O2, phenol red/HRP absorbance; 100% = 100 µM peroxide control, 0% = buffer. AID 878. 200,000 compounds, 0.03% hits. activation, % at 10 µM;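 active = activation of at least 50% relative to the plate's high and low controls in the primary single-dose screen; inactive = activation below 50%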;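 note: compound incubated with DTT at 0.8 mM final as the reducing agent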
FLuc stim CS – firefly luciferase counter-screen for stimulation assays | ATPlite luciferase biochemical, luminescence, 10 min; 0 = ATP-free wells, 1 = DMSO control | activation factor at 10 µM | 200,000 tested, under 10 active;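 active = luciferase activation factor, scaled between plate controls, of at least 2 with compound at 10 µM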
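Material: Luciferase/luciferin reagent mix | Doses: Test compounds dosed from 2 mM stocks in 100% DMSO | Timing: 10 min incubation after luciferase reagent addition, room temperature | Measured by: Luminescence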
* marks the source's active call; other numbers are inactive results.

O=C1c2ccccc2S(=O)(=O)N1CC1CC(c2ccccc2)=NO1 (configuration not stated) was read as FLuc inh counter 24, ABCG2 block 4, Measles CPE 2, ABCB1 block 1, DTT redox prof -1 and FLuc stim CS 0.8.
For Cc1cc(NC(=O)NC(=O)c2ccc(F)cc2F)n[nH]1 the results were FLuc inh counter 53*, ABCG2 block 3, Measles CPE 25, ABCB1 block 0, DTT redox prof 0 and FLuc stim CS 0.5.
`COc1ccc(-c2cc(C(=O)N3CCCCC3)no2)cc1OC` gave FLuc inh counter 1, ABCG2 block 15, Measles CPE 5, ABCB1 block 1, DTT redox prof 0 and FLuc stim CS 1.
For Cc1ccc(C(=O)Nc2ncc(Cc3ccccc3)s2)o1 the results were FLuc inh counter 80*, ABCG2 block 36, Measles CPE 6, ABCB1 block 0, DTT redox prof 0 and FLuc stim CS 0.2.
`Cc1cc(C(=O)COC(=O)c2ccccc2O)c(C)n1Cc1cccs1` gave FLuc inh counter 90*, ABCG2 block 2, Measles CPE 22, ABCB1 block 0, DTT redox prof 0 and FLuc stim CS 0.1.
Screening COC(=O)Cc1c(C)nc2nc(-c3ccc(Cl)cc3)[nH]n2c1=O returned FLuc inh counter 58*, ABCG2 block -5, Measles CPE 21, ABCB1 block -1, DTT redox prof 0 and FLuc stim CS 0.4.
`COC(=O)Nc1ccc(S(=O)(=O)N2CCCC(C(=O)N3CC(C)OC(C)C3)C2)cc1` (configuration not stated) gave FLuc inh counter -4, ABCG2 block 1, ABCB1 block 1, DTT redox prof -2 and FLuc stim CS 1.
Cc1ccc(/C=N/Nc2nc3ccccc3[nH]2)s1 was read as FLuc inh counter 72*, ABCG2 block 5, Measles CPE 2, ABCB1 block 0, DTT redox prof 0 and FLuc stim CS 0.3.
For CC(=O)Nc1ccc2nc(-c3ccccn3)[nH]c2c1 the results were FLuc inh counter 51*, ABCG2 block 0, Measles CPE 28, ABCB1 block 0, DTT redox prof 1 and FLuc stim CS 0.5.
c1ccc(OCCN2CCN(Cc3nc(-c4ccc5c(c4)OCO5)no3)CC2)cc1 was read as FLuc inh counter -3, ABCG2 block 1, ABCB1 block 0, DTT redox prof 0 and FLuc stim CS 1.
CCCCC(=O)Nc1ccc(N2CCCC2)cc1 was read as DTT redox prof -5.
`Cc1ccc(CN2CC34C=CC(O3)C(C(=O)NCc3ccco3)C4C2=O)cc1` (configuration not stated) gave FLuc inh counter -6, ABCG2 block 2, Measles CPE 30*, ABCB1 block 1, DTT redox prof -1 and FLuc stim CS 1.1.
O=c1c(Cl)c(NCc2ccc(F)cc2)cnn1C12CC3CC(CC(C3)C1)C2 was read as FLuc inh counter 1, ABCG2 block 17, Measles CPE 36*, ABCB1 block 2, DTT redox prof 0 and FLuc stim CS 1.
`c1ccc2c(c1)OCC(CNc1ncnc3sccc13)O2` (configuration not stated) gave FLuc inh counter -2, ABCG2 block 0, Measles CPE 16, ABCB1 block 0, DTT redox prof 1 and FLuc stim CS 1.
CCOC(=O)C1=C(CC)OC(N)=C(C#N)C1c1ccc(NC(C)=O)cc1 (configuration not stated) was read as FLuc inh counter 0, ABCG2 block -2, Measles CPE 31*, ABCB1 block -1, DTT redox prof 1 and FLuc stim CS 1.
For O=c1c2c(ncn2C2CCCC2)n(Cc2ccccc2)c(=O)n1CCOc1ccccc1 the results were FLuc inh counter -3, ABCG2 block 55, Measles CPE 12, ABCB1 block 5, DTT redox prof 1 and FLuc stim CS 1.
For COc1ccccc1N(CC(=O)Nc1ccc(S(=O)(=O)N2CCCCC2)cc1)S(C)(=O)=O the results were FLuc inh counter -8, ABCG2 block 22, Measles CPE 65*, ABCB1 block 2, DTT redox prof -1 and FLuc stim CS 1.1.
`COc1ccc(CN2C(=O)N(c3ccccc3)C(=O)C2CC(=O)Nc2ccccc2)cc1OC` (configuration not stated) gave FLuc inh counter -2, ABCG2 block 4, ABCB1 block 1, DTT redox prof 0 and FLuc stim CS 1.
Screening CCOC(=O)N1CCC(NC(=O)C2CCN(c3nc(-c4ccc(OC)cc4)no3)CC2)CC1 returned FLuc inh counter -1, ABCG2 block 20, Measles CPE 44*, ABCB1 block 1, DTT redox prof -3 and FLuc stim CS 1.
For Cc1ccc(C(=S)NCS(=O)(=O)c2ccc(C)cc2)cc1 the results were FLuc inh counter -7, ABCG2 block -2, Measles CPE 7, ABCB1 block -1, DTT redox prof -5 and FLuc stim CS 1.1.
Screening Cc1cccc(CSC2=CS(=O)(=O)c3ccccc3N2)c1 returned FLuc inh counter -6, ABCG2 block 0, Measles CPE 42*, ABCB1 block 0, DTT redox prof -6 and FLuc stim CS 1.1.
Screening O=c1cc(-c2ccccc2)[nH]c2ccccc12 returned FLuc inh counter 4, ABCG2 block 2, Measles CPE 13, ABCB1 block 0, DTT redox prof 0 and FLuc stim CS 1.
For Cc1cccc(C(=O)Nc2ccccc2SCC2CSc3nc4ccccc4c(=O)n32)c1 (configuration not stated) the results were FLuc inh counter 1, ABCG2 block 3, Measles CPE 25*, ABCB1 block 1, DTT redox prof -3 and FLuc stim CS 1.
For Cc1ccc2c(c1)c1cccc3c1n2CCN3CCC(N)=O the results were FLuc inh counter 10, ABCG2 block 2, Measles CPE 3, ABCB1 block 0, DTT redox prof 1 and FLuc stim CS 0.9.
Screening Cc1ccc2nc(-c3sc4nc(C)cc(C)c4c3N)[nH]c2c1 returned FLuc inh counter 64*, ABCG2 block 4, Measles CPE 10, ABCB1 block -1, DTT redox prof 1 and FLuc stim CS 0.4.
Screening COc1ccc(OCc2cccc(C(=O)Nn3cc([N+](=O)[O-])cn3)c2)cc1 returned FLuc inh counter 70*, ABCG2 block -3, Measles CPE 11, ABCB1 block -1, DTT redox prof -1 and FLuc stim CS 0.3.
Screening N/C(=N\OC(=O)c1ccccc1Cl)c1cccnc1 returned FLuc inh counter 83*, ABCG2 block 4, Measles CPE 36, ABCB1 block 1, DTT redox prof 4 and FLuc stim CS 0.2.
`CCOc1ccc(N(Cc2nnc3n2CCCCC3)C(=O)Nc2cccc(C)c2)cc1` gave FLuc inh counter 3, ABCG2 block -2, ABCB1 block 0, DTT redox prof 0 and FLuc stim CS 1.
Screening O=C(O)CC(NC(=O)Cc1ccc([N+](=O)[O-])cc1)c1ccc2c(c1)OCO2 (configuration not stated) returned FLuc inh counter -9, ABCG2 block 1, ABCB1 block 0, DTT redox prof -2 and FLuc stim CS 1.1.
